# Compound activity deposited in PubChem by several laboratories.
# MBD2 DNA inh – blocks human MBD2 binding to methylated DNA | actives 0.31% (n = 370,000) | TR-FRET, MBD2 binding to methylated oligonucleotide | Q9UBB5 | inhibition, % at 4.4 µM; in the data active means inhibition above about 13%
# rCAG binder – molecules binding r(CAG) RNA repeats | inhibition, % at 3 µM | AID 651821 | actives 1.3% (n = 370,000) | r(CAG) RNA repeat, TO-PRO-1 dye displacement fluorescence;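 active means inhibition above the plate cutoff, the mean of all test compounds on that plate plus 3 SD, cut at about 35% in these data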;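 further: 0% = DMSO alone and 100% = 100 µM mitoxantrone as full dye displacement; higher means more dye released from RNA so lower well fluorescence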
# LEDGF integ inh – blocks HIV-1 LEDGF/p75-dependent DNA integration | TR-FRET IN-LEDGF/p75 DNA integration, Eu/Cy5 | inhibition, % at 3.7 µM | actives 0.64% (n = 370,000) | AID 743269;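 active means inhibition above the screen-wide mean plus 3 SD, cut at about 13% in these data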;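 further: signal is the Cy5 over europium emission ratio at 671 and 618 nm; 0% = plate median of compound wells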
# ATG4B inhibitor – ATG4B (human) cysteine protease inhibition. inhibition, % at 8.33 µM. ATG4B cleavage of LC3-PLA2, NBD-HPC fluorescence, 1 h. Q9Y4P1. actives 0.51% (n = 340,000); in the data active means inhibition above about 40%
# Target sequence (Q9Y4P1 whole entry, looked up): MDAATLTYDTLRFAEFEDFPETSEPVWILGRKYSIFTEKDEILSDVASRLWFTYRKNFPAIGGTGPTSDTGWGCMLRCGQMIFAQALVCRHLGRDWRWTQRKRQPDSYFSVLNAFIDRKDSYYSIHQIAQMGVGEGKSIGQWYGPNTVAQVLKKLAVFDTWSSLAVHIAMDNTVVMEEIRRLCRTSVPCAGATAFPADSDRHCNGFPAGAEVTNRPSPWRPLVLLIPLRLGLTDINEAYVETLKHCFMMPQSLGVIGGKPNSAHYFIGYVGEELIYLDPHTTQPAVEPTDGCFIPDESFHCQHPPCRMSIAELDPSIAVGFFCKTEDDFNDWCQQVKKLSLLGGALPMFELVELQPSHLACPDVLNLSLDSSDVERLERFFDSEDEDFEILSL
# CSN inh – inhibitors of human CSN-mediated cullin deneddylation; Q92905; Purified CSN, SCF-Nedd8-OG deneddylation, fluorescence polarization; inhibition, % at 12.5 µM; actives 0.38% (n = 360,000);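 active means pattern-corrected inhibition above about 35%, with an unprinted fluorescence ratio check between 0.5 and 1.5, limit read from the data, passing the limit was not always enough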;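 further: 0% = enzyme with substrate and 100% = substrate without enzyme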
#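 Material: human Csn5 produced in HEK293T cells; Input: enzyme 0.24 nM; Reagent: SCFSkp2-Nedd8OG substrate at 10 nM final; Dosing: 12.5 µM compound; Incubation: 90 min reaction at room temperature; Detection: fluorescence polarization of the substrate; Evaluation: % inhibition of substrate cleavage by Csn5; Control set: substrate-only high control, full reaction low control.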
# UHRF1 binding – human UHRF1 methylated DNA binding inhibitors; Q96T88; UHRF1 binding to methylated oligo, TR-FRET; inhibition, % at 4.4 µM; actives 0.75% (n = 370,000); AID 687016; in the data active means inhibition above about 21%;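 further: UHRF1 SRA domain binding a hemimethylated CpG hairpin DNA probe; 0% = median of test compound wells and 100% = reference inhibitor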
# rCAG binder conf – r(CAG) RNA repeat binding, confirmation. shares compounds with rCAG binder. TO-PRO-1 dye displacement fluorescence. inhibition, % at 3 µM. actives 70% (n = 4,300). AID 652065;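 active means inhibition above a per-plate cutoff, the mean inhibition of sample wells plus 3 SD, cut at about 35% in these data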;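 further: loss of TO-PRO-1 fluorescence as compound displaces dye from 1x1 AA loop RNA; 0% = DMSO only wells and 100% = 100 µM mitoxantrone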
# dCAG dye counter – disrupts DNA CAG TO-PRO-1 complex, flagging rCAG hits; shares compounds with rCAG binder; d(CAG) DNA oligo TO-PRO-1 dye displacement, fluorescence; inhibition, % at 3 µM; actives 94% (n = 4,300);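 active means inhibition above its plate's cutoff, the mean test-well inhibition plus 3 SD, cut at about 4.8% in these data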;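 further: 0% = DNA dye mix with DMSO and 100% = 100 µM mitoxantrone; hits displace the dye from DNA and so lower well fluorescence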
# dCAG dye DR – disrupts DNA CAG TO-PRO-1 complex in dose response. shares compounds with rCAG binder. DNA CAG/GTC duplex TO-PRO-1 dye displacement fluorescence. IC50, µM. actives 20% (n = 250); in the data active means IC50 below about 10 µM
# * marks the source's active call; other numbers are inactive results; i = inactive; x = not tested or not shown. Compounds with a hit are over-represented: about 3.1% of the library has one in this group of screens.
SMILES,MBD2 DNA inh,rCAG binder,LEDGF integ inh,ATG4B inhibitor,CSN inh,UHRF1 binding,rCAG binder conf,dCAG dye counter,others
CC1(C)CC(=O)C2=C(C1)NC(Nc1nc3ccccc3o1)=NC21CCCC1,-6,4,-1,-2,0,-1,x,x,
COc1ccc(-n2c(NC(=O)c3ccco3)c(C#N)c3nc4ccccc4nc32)cc1,3,53*,7,18,38*,11,43*,13*,
COC(=O)c1c(C)cc(O)c(C=O)c1O,x,x,x,-18,6,x,x,x,
Cc1ccc(C(=O)Nn2cnc3scc(-c4cccs4)c3c2=O)c(O)c1,-3,40*,-3,5,6,0,25,8.7*,
NS(=O)(=O)c1cccc(NS(=O)(=O)c2ccc(/C=C/C(=O)OCC(=O)c3ccccc3)cc2)c1,3,60*,3,12,-3,6,54*,22*,
Cc1cc(N2C(=O)C(O)=C(C(=O)c3cc4ccccc4o3)C2c2cccc(Cl)c2)no1 (stereo unspecified),1,60*,4,-9,12,2,71*,32*,dCAG dye DR=5.7*
CC(=O)N1CCN(S(=O)(=O)c2ccc3c(c2)oc(=O)n3C)CC1,-2,4,2,x,x,-2,x,x,
O=C(/C=C/c1ccco1)NC(=S)Nc1nc(-c2ccc3ccccc3c2)cs1,-3,40*,5,0,8,-5,20,14*,
CN(c1ccccc1)S(=O)(=O)c1ccc(C(=O)Nc2nnc(-c3ccco3)o2)cc1,0,42*,2,22,1,-4,36*,13*,
Cc1ccccc1/C=N/n1c(-c2cc(-c3ccccc3)n[nH]2)n[nH]c1=S,-4,31,-8,-8,13,1,x,x,
COC(=O)c1ccc2nc(-c3ccc(C)cc3)c(Cc3ccsc3)n2c1,-2,15,4,x,2,20,x,x,
CCN1CCN(C(c2ccc(OC)cc2)c2nnnn2Cc2ccc3c(c2)OCO3)CC1 (stereo unspecified),2,-4,0,-11,7,-1,x,x,
Cc1cc(=O)oc2c(C)c(OC(C)C(=O)NCCN3CCOCC3)ccc12 (stereo unspecified),-3,-2,5,-7,2,-2,x,x,
Cc1ccc(-c2cc3nc(C)cc(C)n3n2)cc1,-2,-5,-2,-20,-12,2,x,x,
Cc1ccc(NC(=O)CS(=O)CC(=O)Nc2ccccc2-c2ccc(C)o2)cc1 (stereo unspecified),-6,-4,-1,-4,1,-3,x,x,
COC(=O)C1CN(Cc2cn(CCOC(C)=O)nn2)CCS(=O)(=O)N1Cc1ccc(Cl)cc1 (stereo unspecified),9,3,-2,x,x,15,x,x,
CC(=O)c1cc(-c2ccc(Cl)c(C(F)(F)F)c2)c(=O)n2c1CCC2,-7,-1,1,x,x,0,x,x,
CC[N+](CC)(CC)CCOc1ccc(/C=C/c2ccccc2)cc1,4,8,7,14,-6,19,x,x,
CCN(CC)S(=O)(=O)c1cc(NS(=O)(=O)c2cc(Cl)ccc2Cl)ccc1C,0,44*,1,-2,-1,-1,40*,12*,
CCc1cccc2c(/C=N/NC(=O)c3cccc(S(=O)(=O)Nc4ccccc4Cl)c3)c[nH]c12,2,57*,-8,7,1,3,72*,31*,dCAG dye DR=i
COc1ccc(C(=O)NCCSCc2ccccc2Cl)cc1OC,1,80*,0,8,2,0,3,0,
O=C(O)/C(=C\c1ccc(Cl)c([N+](=O)[O-])c1)c1ccc(S(=O)(=O)N2CCCC2)s1,7,71*,-1,7,19,5,47*,15*,
